Test results from ChEMBL document CHEMBL4680230, “Discovery of aryl-piperidine derivatives as potential antipsychotic agents using molecular hybridization strategy” (Eur J Med Chem, 2020).

Columns and labels:
[1] = target: T1, 5-hydroxytryptamine receptor 1A (Homo sapiens, UniProt P08908); test: Agonist activity at human 5H1A receptor expressed in HEK293 cells incubated for 60 mins by Eu-cAMP tracer based LANCE ultra cAMP assay; type: functional, cell-based
T1 sequence (P08908 whole entry): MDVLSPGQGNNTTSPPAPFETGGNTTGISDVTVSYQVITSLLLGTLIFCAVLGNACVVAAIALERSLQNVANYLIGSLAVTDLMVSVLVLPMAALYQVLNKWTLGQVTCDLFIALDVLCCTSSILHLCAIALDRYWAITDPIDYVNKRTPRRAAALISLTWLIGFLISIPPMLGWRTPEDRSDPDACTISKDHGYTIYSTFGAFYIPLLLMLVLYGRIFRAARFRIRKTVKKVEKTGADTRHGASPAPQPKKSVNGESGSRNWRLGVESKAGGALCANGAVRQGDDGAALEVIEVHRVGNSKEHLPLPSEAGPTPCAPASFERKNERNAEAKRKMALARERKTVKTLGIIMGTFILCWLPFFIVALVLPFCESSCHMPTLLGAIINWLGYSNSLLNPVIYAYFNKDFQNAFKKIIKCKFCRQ
Method in brief: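 Cell-based TR-FRET cAMP assay on human 5-HT1A receptor-expressing cells. Cells were collected in stimulation buffer, added to the compound, centrifuged briefly and incubated 60 min at room temperature. Eu-cAMP tracer and ULight-anti-cAMP were then added, followed by another 60 min at room temperature before reading. The reference agonist was 8-OH-DPAT. […] came from sigmoidal nonlinear regression.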

[2] = Half life in mouse liver microsomes measured after 60 mins in presence of NADPH by LC-MS/MS analysis; type: ADME, Microsome
Method in brief: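 Mouse liver microsomes (20 mg/ml stock) were incubated with compound in 0.1 M PBS, pH 7.4, at 37 °C. Compound came from a 1 mM methanol stock, diluted in methanol/water. Reaction was started with NADPH (10 mM stock). Aliquots at 0, 5, 10, 20, 40 and 60 min were quenched in cold methanol and centrifuged at 4 °C. Supernatants were analysed by LC-MS/MS.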

[3] = target: 5-hydroxytryptamine receptor 2A (Homo sapiens, UniProt P28223); test: Antagonist activity at human 5HT2A receptor expressed in CHO-K1 cells measured after 15 mins by FLIPR assay; type: cell-based
D(2) dopamine receptor = D(2) dopamine receptor (Homo sapiens, UniProt P14416); test: Antagonist activity at human D2 receptor expressed in HEK293 cells incubated for 60 mins by Eu-cAMP tracer based LANCE ultra cAMP assay; type: cell-based
[4] = Half life in ICR mouse at 25 mg/kg, po; type: ADME, organism-based; settings: in vivo
Method in brief: (§1)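 Pharmacokinetics in ICR mice, n = 6 per group, after a single 5 mg/kg intravenous dose or a 25 mg/kg oral dose. Plasma exposure gave AUC over 0–24 h, t1/2, Cmax and Tmax. Oral bioavailability was derived from comparison of the two routes.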

[5] = Oral bioavailability in ICR mouse at 25 mg/kg; type: ADME, organism-based; settings: in vivo; method in brief: as §1
[6] = Drug concentration in ICR mouse brain at 1 mg/kg, iv measured after 1 hr; type: ADME, organism-based
Method in brief: (§2)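 Brain penetration in ICR mice, n = 3 per group, given 1 mg/kg intravenously. Plasma, cerebrospinal fluid and brain levels were measured at 1 h and 4 h post-dose. Kp is the brain-to-plasma concentration ratio.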

[7] = Brain to plasma partition coefficient, Kp of compound in ICR mouse at 1 mg/kg, iv measured after 1 hr; type: ADME, organism-based; method in brief: as §2
[8] = Drug concentration in ICR mouse brain at 1 mg/kg, iv measured after 4 hrs; type: ADME, organism-based; method in brief: as §2
[9] = Brain to plasma partition coefficient, Kp of compound in ICR mouse at 1 mg/kg, iv measured after 4 hrs; type: ADME, organism-based; method in brief: as §2
[10] = Drug concentration in ICR mouse cerebrospinal fluid at 1 mg/kg, iv measured after 1 hr; type: ADME, organism-based; settings: read-out: Drug uptake; method in brief: as §2
[11] = AUC (0 to 24 hrs) in ICR mouse at 25 mg/kg, po; type: ADME, organism-based; set-up: time < 24 hr, route oral, dose 25 mg/kg; settings: in vivo; method in brief: as §1
[12] = Tmax in ICR mouse at 25 mg/kg, po; type: ADME, organism-based; settings: in vivo; method in brief: as §1
[13] = Cmax in ICR mouse at 25 mg/kg, po; type: ADME, organism-based; set-up: route oral, dose 25 mg/kg; settings: in vivo; method in brief: as §1
[14] = AUC (0 to 24 hrs) in ICR mouse at 5 mg/kg, iv; type: ADME, organism-based; set-up: time < 24 hr, route intravenous, dose 5 mg/kg; settings: in vivo; method in brief: as §1
[15] = Half life in ICR mouse at 5 mg/kg, iv; type: ADME, organism-based; settings: in vivo; method in brief: as §1
[16] = Plasma concentration in ICR mouse at 1 mg/kg, iv measured after 4 hrs; type: ADME, organism-based; method in brief: as §2
[17] = Plasma concentration in ICR mouse at 1 mg/kg, iv measured after 1 hr; type: ADME, organism-based; method in brief: as §2
[18] = target: T1, 5-hydroxytryptamine receptor 1A; test: Displacement of [3H]5-HT from recombinant 5HT1A receptor (unknown origin) expressed in CHO cell membrane measured after 50 mins by microbeta scintillation counting method; type: cell membranes
[19] = target: T1, 5-hydroxytryptamine receptor 1A; test: Agonist activity at recombinant 5HT1A receptor (unknown origin) expressed in CHO cell membrane assessed as [35S]GTPgammaS binding by liquid scintillation counting method; type: functional, cell membranes

5-hydroxytryptamine receptor 2A, sequence (P28223 whole entry): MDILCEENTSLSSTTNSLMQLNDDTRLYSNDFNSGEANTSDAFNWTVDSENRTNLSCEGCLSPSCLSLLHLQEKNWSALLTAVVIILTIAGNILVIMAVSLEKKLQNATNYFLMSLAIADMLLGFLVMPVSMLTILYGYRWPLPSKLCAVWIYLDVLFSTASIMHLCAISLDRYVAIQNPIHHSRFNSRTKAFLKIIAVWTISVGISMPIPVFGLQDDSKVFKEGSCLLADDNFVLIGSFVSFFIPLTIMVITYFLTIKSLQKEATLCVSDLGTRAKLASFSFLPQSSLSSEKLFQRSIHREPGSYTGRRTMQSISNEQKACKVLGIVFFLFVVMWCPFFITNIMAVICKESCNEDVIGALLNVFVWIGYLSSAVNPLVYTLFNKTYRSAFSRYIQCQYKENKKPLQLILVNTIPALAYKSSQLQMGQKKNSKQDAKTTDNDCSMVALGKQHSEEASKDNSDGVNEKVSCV
D(2) dopamine receptor, sequence (P14416 whole entry): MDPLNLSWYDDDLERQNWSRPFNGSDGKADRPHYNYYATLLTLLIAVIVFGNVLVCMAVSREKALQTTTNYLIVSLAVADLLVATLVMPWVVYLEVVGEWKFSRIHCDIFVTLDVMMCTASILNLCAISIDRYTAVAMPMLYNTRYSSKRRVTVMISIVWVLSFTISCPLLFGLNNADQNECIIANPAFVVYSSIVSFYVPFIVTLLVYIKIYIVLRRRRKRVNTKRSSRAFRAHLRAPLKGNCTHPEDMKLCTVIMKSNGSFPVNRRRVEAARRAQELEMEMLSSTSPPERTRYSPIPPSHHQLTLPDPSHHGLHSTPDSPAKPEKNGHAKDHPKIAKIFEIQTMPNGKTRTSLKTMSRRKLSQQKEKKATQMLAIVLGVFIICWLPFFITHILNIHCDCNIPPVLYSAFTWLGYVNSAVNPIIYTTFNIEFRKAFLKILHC

Row | Structure (SMILES) | EC50 ([1]; hek293) | IC50 ([3]; read-out: IC50) [nM] | IC50 (D(2) dopamine receptor; read-out: IC50) [nM] | EC50 ([1]; read-out: EC50) [nM] | other results
1 | O=C(c1ccccc1)N(CCCN1CCC(c2noc3cc(F)ccc23)CC1)CC1CC1 | Not Active | 40.8 |  |  | half-life [2]: 6.9 min
2 | O=C(c1ccccc1)N(CCCN1CCN(c2ccccn2)CC1)CC1CC1 |  | 7720 |  | 24.9 | IC50 (D(2) dopamine receptor; hek293): Not Active
3 | CC(C)N(CCCN1CCC(c2noc3cc(F)ccc23)CC1)C(=O)c1ccccc1 | Not Active | 11.6 | 59.3 |  | half-life [2]: 31.5 min
4 | O=C(c1ccccc1)N(CCCN1CCN(c2ccccn2)CC1)C1COC1 |  |  |  | 374 | IC50 (D(2) dopamine receptor; hek293): Not Active; IC50 ([3]; cho-k1): Not Active
5 | CC(C)N(CCCN1CCN(c2ccccn2)CC1)C(=O)c1ccccc1 |  |  |  | 22.8 | IC50 (D(2) dopamine receptor; hek293): Not Active; IC50 ([3]; cho-k1): Not Active
6 | O=S(=O)(c1ccc(C(F)(F)F)cc1)N(CCCN1CCC(c2noc3cc(F)ccc23)CC1)C1COC1 | Not Active | 92.7 | 2.3 |  | 
7 | CCCN(CCCN1CCN(c2ccccn2)CC1)C(=O)c1ccccc1 |  | 7550 | 6930 | 54.5 | 
8 | O=C(c1ccccc1)N(CCCN1CCC(c2noc3cc(F)ccc23)CC1)C1COC1 | Not Active | 18.8 | 156 |  | half-life [2]: 173 min
9 | CCCN(CCCN1CCN(c2cccc(Cl)c2Cl)CC1)C(=O)c1ccccc1 |  | 3250 | 485 | 452 | 
10 | N#Cc1ccc(S(=O)(=O)N(CCCN2CCC(c3noc4cc(F)ccc34)CC2)C2COC2)cc1 | Not Active | 11.3 | 3.6 |  | 

Now from value to molecule, other results behind:

Row | EC50 ([1]; hek293) | IC50 ([3]; read-out: IC50) [nM] | IC50 (D(2) dopamine receptor; read-out: IC50) [nM] | EC50 ([1]; read-out: EC50) [nM] | Structure (SMILES) | other results
11 | Not Active | 73.1 | 18.5 |  | CCCN(CCCN1CCC(c2noc3cc(F)ccc23)CC1)C(=O)c1ccccc1 | half-life [2]: 6.2 min
12 | Not Active | 34.6 | 2 |  | O=S(=O)(c1ccc(Cl)cc1)N(CCCN1CCC(c2noc3cc(F)ccc23)CC1)C1COC1 | 
13 | Not Active |  |  |  | COc1ccccc1N1CCN(CCCN(C(=O)c2ccccc2)C(C)C)CC1 | IC50 ([3]; cho-k1): Not Active
14 | Not Active | 9.3 | 1.9 |  | O=S(=O)(c1ccccc1)N(CCCN1CCC(c2noc3cc(F)ccc23)CC1)C1COC1 | 
15 | Not Active |  | 3760 |  | COc1ccccc1N1CCN(CCCN(C(=O)c2ccccc2)C2COC2)CC1 | IC50 ([3]; cho-k1): Not Active
16 | Not Active | 15.1 | 3 |  | O=S(=O)(c1ccc(F)cc1)N(CCCN1CCC(c2noc3cc(F)ccc23)CC1)C1COC1 | half-life [4]: 120 min; bioavailability [5]: 6.3%; concentration at 1 h [6]: 129 ng/g; Kp at 1 h [7]: 1.72; concentration at 4 h [8]: 10.7 ng/g; Kp at 4 h [9]: 4.03; concentration at 1 h [10]: 2 ng/mL; AUC(0-t) at 24 h [11]: 259 ng·h/mL; Tmax [12]: 15 min; Cmax [13]: 142 ng/mL; AUC(0-t) at 24 h [14]: 829 ng·h/mL; half-life [15]: 32.4 min; concentration at 4 h [16]: 2.7 ng/mL; concentration at 1 h [17]: 75.4 ng/mL
17 |  |  |  | 7 | O=C(CN1CCN(CCCc2c[nH]c3ccc(F)cc23)CC1)N(c1ccccc1)C1CCCCC1 | Ki (D(2) dopamine receptor): 2160 nM; Ki [3]: 207 nM; Ki [18]: 51.9 nM; EC50 [19]: 7 nM
18 |  | 2180 | 1880 | 583 | O=C(c1ccccc1)N(CCCN1CCN(c2cccc(Cl)c2Cl)CC1)C1COC1 | 
19 |  | 768 |  | 175 | O=C(c1ccccc1)N(CCCN1CCN(c2cccc(Cl)c2Cl)CC1)CC1CC1 | 
20 |  | 2010 | 528 | 46.1 | CC(C)N(CCCN1CCN(c2cccc(Cl)c2Cl)CC1)C(=O)c1ccccc1 | 
21 | Not Active |  |  |  | COc1ccccc1N1CCN(CCCN(CC2CC2)C(=O)c2ccccc2)CC1 | IC50 ([3]; cho-k1): Not Active
